Activity calls are given as the source filed them. The rule behind the calls is not given here.

We go through one molecule from ChEMBL document CHEMBL2040780, “Antiarrhythmic properties of phenylpiperazine derivatives of phenytoin with α₁-adrenoceptor affinities” (Bioorg Med Chem, 2012).

Data set [1] deals with Rattus norvegicus. Kind of data set: Antiarrhythmic activity in Wistar rat assessed as effect on heart beat at 2.5 mg/kg, iv after 1 min. In kind it is functional. A digest of the protocol: (§1)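 Male Wistar rats (180–250 g), anaesthetised with thiopental 60 mg/kg ip. Compound given iv in water at 10 mg/kg, or at a lower starting dose of 5 or 2.5 mg/kg. Standard lead II ECG recorded at 50 mm/s just before dosing and at 1, 5 and 15 min after. Heart rate and P–Q, Q–T and QRS intervals were read. n=6 per group, mean ± SEM, one-way ANOVA.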

Data set [2] has as its system Rattus norvegicus. In words: Cardiotoxicity in Wistar rat assessed as effect on Q-T interval at 2.5 mg/kg, iv after 5 mins. It counts as toxicity, organism-based. Details: dose 2.5 mg/kg, route intravenous. As to conditions: in vivo. A digest of the protocol: as §1
For data set [3], the system named is Rattus norvegicus. Kind of data set: Antiarrhythmic activity in Wistar rat assessed as protection against adrenaline-induced bigeminy at 2.5 to 10 mg/kg, iv administered 15 mins prior to adrenaline-challenge. It counts as functional, organism-based. As to conditions: Heart. Summed up:
(§2)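 Szekeres model in male Wistar rats anaesthetised with thiopental (60 mg/kg ip). Test compound given iv in water (2.5–10 mg/kg) 15 min before adrenaline 20 µg/kg iv. Scored for extrasystoles, bigeminy and mortality; activity means no premature beats and inhibited arrhythmia versus controls.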

The test system of data set [4] is Rattus norvegicus. Kind of data set: Cardiotoxicity in Wistar rat assessed as effect on Q-T interval at 2.5 mg/kg, iv after 15 mins. As to conditions: in vivo, 0.25 h. In kind it is toxicity, organism-based. Details: dose 2.5 mg/kg, route intravenous. Summed up: as §1
For data set [5], the system named is Rattus norvegicus. In words: Cardiotoxicity in Wistar rat assessed as effect on QRS interval at 2.5 mg/kg, iv after 5 mins. It counts as toxicity, organism-based. Details: dose 2.5 mg/kg, route intravenous. The note with it: in vivo. Summed up:
as §1

Data set [6] concerns Rattus norvegicus. Kind of data set: Cardiotoxicity in Wistar rat assessed as effect on QRS interval at 2.5 mg/kg, iv after 15 mins. Details: dose 2.5 mg/kg, route intravenous. As to conditions: in vivo, 0.25 h. It counts as toxicity, organism-based. A digest of the protocol:
as §1

Data set [7] concerns Rattus norvegicus. Kind of data set: Cardiotoxicity in Wistar rat assessed as effect on QRS interval at 2.5 mg/kg, iv after 1 min. In kind it is toxicity, organism-based. Details: dose 2.5 mg/kg, route intravenous. The note with it: in vivo. A digest of the protocol: as §1
Data set [8] has as its target T1, Adrenergic receptor alpha-1 (Rattus norvegicus, UniProt P15823+P23944+P43140).
T1 sequence (P15823 whole entry): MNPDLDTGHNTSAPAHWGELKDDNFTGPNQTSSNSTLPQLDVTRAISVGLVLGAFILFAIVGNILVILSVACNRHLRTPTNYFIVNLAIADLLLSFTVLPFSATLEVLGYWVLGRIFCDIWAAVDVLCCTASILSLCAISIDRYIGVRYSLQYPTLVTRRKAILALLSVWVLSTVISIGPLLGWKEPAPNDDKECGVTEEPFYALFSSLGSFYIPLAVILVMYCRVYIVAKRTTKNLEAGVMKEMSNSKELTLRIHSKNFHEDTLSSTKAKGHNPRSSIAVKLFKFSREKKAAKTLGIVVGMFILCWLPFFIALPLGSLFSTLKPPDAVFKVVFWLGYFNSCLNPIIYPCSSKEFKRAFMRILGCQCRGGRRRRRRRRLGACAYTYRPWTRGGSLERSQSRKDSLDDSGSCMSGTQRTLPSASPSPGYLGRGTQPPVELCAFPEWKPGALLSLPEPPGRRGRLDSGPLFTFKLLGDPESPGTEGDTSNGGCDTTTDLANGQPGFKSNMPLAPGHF
T1 sequence (P23944 whole entry): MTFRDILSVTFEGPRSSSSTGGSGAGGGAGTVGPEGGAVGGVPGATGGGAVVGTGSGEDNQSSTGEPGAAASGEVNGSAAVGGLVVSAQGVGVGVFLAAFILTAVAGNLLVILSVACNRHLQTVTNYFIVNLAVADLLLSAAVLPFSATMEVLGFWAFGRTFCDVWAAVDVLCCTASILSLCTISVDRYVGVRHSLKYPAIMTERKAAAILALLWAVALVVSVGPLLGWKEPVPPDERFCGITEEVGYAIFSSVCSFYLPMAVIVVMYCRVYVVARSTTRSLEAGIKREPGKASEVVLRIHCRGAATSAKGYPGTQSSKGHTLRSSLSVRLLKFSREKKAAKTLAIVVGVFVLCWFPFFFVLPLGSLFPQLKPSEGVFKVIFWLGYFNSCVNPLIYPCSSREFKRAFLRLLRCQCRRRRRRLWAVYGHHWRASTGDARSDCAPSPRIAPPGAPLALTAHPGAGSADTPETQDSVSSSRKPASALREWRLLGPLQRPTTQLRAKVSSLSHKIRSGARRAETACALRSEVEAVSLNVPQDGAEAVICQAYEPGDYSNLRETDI
T1 sequence (P43140 whole entry): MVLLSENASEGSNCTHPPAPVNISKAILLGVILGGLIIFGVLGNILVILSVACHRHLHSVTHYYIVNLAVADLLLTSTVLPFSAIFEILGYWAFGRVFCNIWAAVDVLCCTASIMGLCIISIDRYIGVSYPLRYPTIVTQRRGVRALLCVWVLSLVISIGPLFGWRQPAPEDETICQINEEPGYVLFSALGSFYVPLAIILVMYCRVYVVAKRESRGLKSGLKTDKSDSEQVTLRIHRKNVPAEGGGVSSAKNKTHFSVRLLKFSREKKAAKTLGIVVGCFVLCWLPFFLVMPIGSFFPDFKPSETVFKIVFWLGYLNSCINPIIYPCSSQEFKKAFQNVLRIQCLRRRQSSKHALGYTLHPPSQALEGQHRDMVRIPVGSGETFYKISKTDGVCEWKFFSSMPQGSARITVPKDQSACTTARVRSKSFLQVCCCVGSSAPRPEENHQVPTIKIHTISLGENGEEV
In words: Displacement of [3H]prazosin from alpha1 adrenoceptor in rat cerebral cortex after 30 mins by microbeta scintillation counting. It counts as tissue-based. Summed up: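 Rat cerebral cortex homogenised in ice-cold 50 mM Tris-HCl (pH 7.6 at 25 °C), washed twice at 20000×g and resuspended at 10 mg wet weight/ml. Incubated with [3H]prazosin (19.5 Ci/mmol) and test compound for 30 min at 25 °C. Nonspecific binding defined with 10 µM phentolamine. GF/B filtration, scintillation counting, three-parameter logistic competition fit.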
A general note: Loss of bound radioactivity is the signal in a displacement assay; it reports binding, not function.

Data set [9] concerns Rattus norvegicus. In words: Antiarrhythmic activity in Wistar rat assessed as effect on heart beat at 2.5 mg/kg, iv after 5 mins. It counts as functional. A digest of the protocol: as §1
Data set [10] concerns Rattus norvegicus. In words: Cardiotoxicity in Wistar rat assessed as effect on P-Q interval at 2.5 mg/kg, iv after 5 mins. In kind it is toxicity, organism-based. Details: dose 2.5 mg/kg, route intravenous. As to conditions: in vivo. Summed up: as §1
Data set [11] deals with Rattus norvegicus. Kind of data set: Cardiotoxicity in Wistar rat assessed as effect on P-Q interval at 2.5 mg/kg, iv after 15 mins. In kind it is toxicity, organism-based. Details: dose 2.5 mg/kg, route intravenous. As to conditions: in vivo, 0.25 h. Summed up: as §1
Data set [12] deals with Rattus norvegicus. Kind of data set: Antiarrhythmic activity in barium chloride-induced Wistar rat arrhythmia model assessed as protection against mortality at 2.5 to 10 mg/kg, iv administered 15 mins prior to barium chloride-challenge. In kind it is functional, organism-based. As to conditions: Heart. Summed up:
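Szekeres model in male Wistar rats. Activity is gradual disappearance of arrhythmia with restored sinus rhythm; protection against disturbances and death scored. Groups of 6 animals.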

Data set [13] relates to Rattus norvegicus. In words: Antiarrhythmic activity in Wistar rat assessed as protection against adrenaline-induced extrasystoles at 2.5 to 10 mg/kg, iv administered 15 mins prior to adrenaline-challenge. In kind it is functional, organism-based. As to conditions: Heart. A digest of the protocol: as §2
The test system of data set [14] is Rattus norvegicus. Kind of data set: Cardiotoxicity in Wistar rat assessed as effect on P-Q interval at 2.5 mg/kg, iv after 1 min. Details: dose 2.5 mg/kg, route intravenous. As to conditions: in vivo. In kind it is toxicity, organism-based. A digest of the protocol:
as §1

For data set [15], the system named is Rattus norvegicus. In words: Antiarrhythmic activity in Wistar rat assessed as effect on heart beat at 2.5 mg/kg, iv after 15 mins. It counts as functional. Summed up:
as §1

Data set [16] relates to Rattus norvegicus. In words: Antiarrhythmic activity in iv dosed Wistar rat assessed as protection against adrenaline-induced arrhythmia administered 15 mins prior to adrenaline-challenge. In kind it is functional. As to conditions: Heart. A digest of the protocol:
as §2

Data set [17] has as its system Rattus norvegicus. In words: Hypotensive activity in normotensive Wistar rat assessed as decrease in diastolic blood pressure at 2.5 to 10 mg/kg, iv after 1 min measured up to 60 mins. In kind it is organism-based, Artery. Details: dose 2.5-10 mg/kg, route intravenous. The note with it: in vivo. Summed up: (§3)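 Right carotid artery cannulated with heparin-saline-filled tubing for blood pressure recording. After 5 min stabilisation, compound injected iv into the caudal vein (2.5–10 mg/kg, 1 ml/kg). Systolic and diastolic pressure followed for 60 min. n=6 per group, mean ± SEM, one-way ANOVA.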

In data set [18] the test system is Rattus norvegicus. Kind of data set: Hypotensive activity in normotensive Wistar rat assessed as decrease in systolic blood pressure at 2.5 to 10 mg/kg, iv after 1 min measured up to 60 mins. The note with it: in vivo. Details: dose 2.5-10 mg/kg, route intravenous. In kind it is organism-based, Artery. A digest of the protocol:
as §3

In data set [19] the test system is Rattus norvegicus. Kind of data set: Cardiotoxicity in Wistar rat assessed as effect on Q-T interval at 2.5 mg/kg, iv after 1 min. It counts as toxicity, organism-based. Details: dose 2.5 mg/kg, route intravenous. The note with it: in vivo. A digest of the protocol: as §1

By Ki is commonly meant a dissociation constant, usually derived from enzyme kinetics or from competition with a known ligand. Higher therefore signals a looser hold on the target. In general, pKi refers to the negative decadic logarithm of the Ki, by convention in mol/L. Low values mean a high Ki, high ones a low Ki. As a reminder, the ED50 is the dose that gives a 50% effect, or the effect in half of the subjects. For the molecule `COc1ccccc1N1CCN(CCCCN2C(=O)N(C)C(=O)C2(c2ccccc2)c2ccccc2)CC1.Cl`, the Activity in the data set with Rattus norvegicus [1] was 338 min⁻¹; in the data set with Rattus norvegicus [2] it was 81 ms; in the data set with Rattus norvegicus [4] it was 86 ms; in the data set on Rattus norvegicus [5] it was 22 ms; in the data set with Rattus norvegicus [6] it was 22 ms; with Rattus norvegicus [7], 22 ms. The Activity in the data set with Rattus norvegicus [9] is 333 min⁻¹; in the data set on Rattus norvegicus [10], 51 ms; in the data set with Rattus norvegicus [11] it was 49 ms; in the data set with Rattus norvegicus [14], 50 ms; in the data set with Rattus norvegicus [15] it was 346 min⁻¹; in the data set with Rattus norvegicus [17] it was “Toxic”. Moreover, the Activity entry in the data set with Rattus norvegicus [18] is on record as “Toxic”; in the data set with Rattus norvegicus [19] it was 83 ms. In addition, the result in the data set on Rattus norvegicus [3], in the data set with Rattus norvegicus [12] and with Rattus norvegicus [13] was Active. Also, the Ki in [8] came to 4.7 nM. This molecule had a pKi in [8] of 8.33. In the data set with Rattus norvegicus [16], the ED50 was 0.1 mg/kg.
